Each block holds one compound with its values, some of them ahead of it.
Tests used:
[1] = target: Vascular endothelial growth factor receptor 2 (Homo sapiens) (UniProt P35968); assay: Inhibition of human recombinant KDR at 500 nM in presence of ATP by radiometric assay relative to control
[2] = target: eIF-2-alpha kinase GCN2 (Homo sapiens) (UniProt Q9P2K8); assay: Inhibition of human recombinant GCN2 at 500 nM in presence of ATP by radiometric assay relative to control
[3] = target: PAS domain-containing serine/threonine-protein kinase (Homo sapiens) (UniProt Q96RG2); assay: Inhibition of human recombinant PASK at 500 nM in presence of ATP by radiometric assay relative to control
[4] = target: Serine/threonine-protein kinase/endoribonuclease IRE1 (Homo sapiens) (UniProt O75460); assay: Inhibition of human recombinant IRE1 at 500 nM in presence of ATP by radiometric assay relative to control
[5] = target: Activin receptor type-1-like (Homo sapiens) (UniProt P37023); assay: Inhibition of human recombinant ALK1 at 500 nM in presence of ATP by radiometric assay relative to control
Method in brief: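 Panel of 327 recombinant human kinases, each assayed in vitro by radiometric activity assay in duplicate at a single inhibitor concentration per compound, chosen with reference to its ULK1 inhibition. Activity remaining was expressed as percent of vehicle control, and percent inhibition was calculated as 100 minus percent activity remaining.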

[6] = target: Serine/threonine-protein kinase 10 (Homo sapiens) (UniProt O94804); assay: Inhibition of human recombinant LOK at 500 nM in presence of ATP by radiometric assay relative to control
[7] = target: Fibroblast growth factor receptor 4 (Homo sapiens) (UniProt P22455); assay: Inhibition of human recombinant FGFR4 at 500 nM related to control ULK1
[8] = target: Glycogen synthase kinase-3 beta (Homo sapiens) (UniProt P49841); assay: Inhibition of human recombinant GSK3B at 500 nM related to control ULK1
[9] = target: T1, cGMP-dependent protein kinase 2 (Homo sapiens) (UniProt Q13237); assay: Inhibition of human recombinant PKG2 at 15 nM related to control ULK1
T1 sequence (whole entry): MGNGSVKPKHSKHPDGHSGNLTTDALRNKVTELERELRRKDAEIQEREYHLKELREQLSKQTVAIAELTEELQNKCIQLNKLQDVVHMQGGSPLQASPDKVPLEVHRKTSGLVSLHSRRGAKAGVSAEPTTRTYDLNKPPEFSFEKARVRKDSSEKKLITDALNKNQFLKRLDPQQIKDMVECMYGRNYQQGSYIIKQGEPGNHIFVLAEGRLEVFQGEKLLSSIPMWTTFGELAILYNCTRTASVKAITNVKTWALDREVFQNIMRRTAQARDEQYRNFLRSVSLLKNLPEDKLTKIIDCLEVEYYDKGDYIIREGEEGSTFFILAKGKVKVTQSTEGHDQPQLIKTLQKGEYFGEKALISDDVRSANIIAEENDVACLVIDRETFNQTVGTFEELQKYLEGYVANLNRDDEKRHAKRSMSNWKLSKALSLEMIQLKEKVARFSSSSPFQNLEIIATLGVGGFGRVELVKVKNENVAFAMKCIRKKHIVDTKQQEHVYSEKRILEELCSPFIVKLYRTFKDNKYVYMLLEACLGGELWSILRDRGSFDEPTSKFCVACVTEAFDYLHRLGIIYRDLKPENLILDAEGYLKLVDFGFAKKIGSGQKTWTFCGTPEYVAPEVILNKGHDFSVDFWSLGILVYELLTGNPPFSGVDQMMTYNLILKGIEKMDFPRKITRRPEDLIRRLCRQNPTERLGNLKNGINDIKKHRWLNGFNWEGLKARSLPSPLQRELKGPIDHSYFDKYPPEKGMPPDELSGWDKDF

[10] = target: Serine/threonine-protein kinase 10 (Homo sapiens) (UniProt O94804); assay: Inhibition of human recombinant LOK at 15 nM in presence of ATP by radiometric assay relative to control
[11] = target: Serine/threonine-protein kinase SIK1 (Homo sapiens) (UniProt P57059); assay: Inhibition of human recombinant SIK at 15 nM in presence of ATP by radiometric assay relative to control
[12] = target: Myosin light chain kinase 2, skeletal/cardiac muscle (Homo sapiens) (UniProt Q9H1R3); assay: Inhibition of human recombinant skMLCK at 15 nM related to control ULK1
[13] = target: Maternal embryonic leucine zipper kinase (Homo sapiens) (UniProt Q14680); assay: Inhibition of human recombinant MELK at 15 nM related to control ULK1
[14] = target: Dual specificity protein kinase CLK1 (Homo sapiens) (UniProt P49759); assay: Inhibition of human recombinant CLK1 at 15 nM in presence of ATP by radiometric assay relative to control
[15] = target: Mitogen-activated protein kinase kinase kinase kinase 4 (Homo sapiens) (UniProt O95819); assay: Inhibition of human recombinant HGK at 15 nM related to control ULK1
[16] = target: Myosin light chain kinase 2, skeletal/cardiac muscle (Homo sapiens) (UniProt Q9H1R3); assay: Inhibition of human recombinant skMLCK at 15 nM in presence of ATP by radiometric assay relative to control
[17] = target: T2, Phosphorylase b kinase gamma catalytic chain, liver/testis isoform (Homo sapiens) (UniProt P15735); assay: Inhibition of human recombinant PHKg2 at 40 nM in presence of ATP by radiometric assay relative to control
T2 sequence (whole entry): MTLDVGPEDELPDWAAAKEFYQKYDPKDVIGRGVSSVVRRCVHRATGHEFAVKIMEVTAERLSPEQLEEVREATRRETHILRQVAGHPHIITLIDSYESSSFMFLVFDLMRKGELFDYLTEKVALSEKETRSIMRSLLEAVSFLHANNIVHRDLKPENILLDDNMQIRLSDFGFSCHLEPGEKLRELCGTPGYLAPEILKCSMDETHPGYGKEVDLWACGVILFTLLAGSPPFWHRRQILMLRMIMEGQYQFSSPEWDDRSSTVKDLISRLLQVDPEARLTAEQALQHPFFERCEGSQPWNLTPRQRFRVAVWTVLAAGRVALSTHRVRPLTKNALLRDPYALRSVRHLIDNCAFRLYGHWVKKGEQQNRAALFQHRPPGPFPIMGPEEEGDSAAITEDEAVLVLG

[18] = target: Serine/threonine-protein kinase PLK1 (Homo sapiens) (UniProt P53350); assay: Inhibition of human recombinant PLK1 at 40 nM related to control ULK1
[19] = target: Serine/threonine-protein kinase 33 (Homo sapiens) (UniProt Q9BYT3); assay: Inhibition of human recombinant STK33 at 40 nM related to control ULK1
[20] = target: Vascular endothelial growth factor receptor 2 (Homo sapiens) (UniProt P35968); assay: Inhibition of human recombinant KDR at 40 nM in presence of ATP by radiometric assay relative to control
[21] = target: Receptor-interacting serine/threonine-protein kinase 2 (Homo sapiens) (UniProt O43353); assay: Inhibition of human recombinant RIPK2 at 40 nM related to control ULK1
[22] = target: Serine/threonine-protein kinase MRCK beta (Homo sapiens) (UniProt Q9Y5S2); assay: Inhibition of human recombinant MRCKb at 40 nM related to control ULK1

Sequence of Vascular endothelial growth factor receptor 2 (Homo sapiens) (P35968 whole entry): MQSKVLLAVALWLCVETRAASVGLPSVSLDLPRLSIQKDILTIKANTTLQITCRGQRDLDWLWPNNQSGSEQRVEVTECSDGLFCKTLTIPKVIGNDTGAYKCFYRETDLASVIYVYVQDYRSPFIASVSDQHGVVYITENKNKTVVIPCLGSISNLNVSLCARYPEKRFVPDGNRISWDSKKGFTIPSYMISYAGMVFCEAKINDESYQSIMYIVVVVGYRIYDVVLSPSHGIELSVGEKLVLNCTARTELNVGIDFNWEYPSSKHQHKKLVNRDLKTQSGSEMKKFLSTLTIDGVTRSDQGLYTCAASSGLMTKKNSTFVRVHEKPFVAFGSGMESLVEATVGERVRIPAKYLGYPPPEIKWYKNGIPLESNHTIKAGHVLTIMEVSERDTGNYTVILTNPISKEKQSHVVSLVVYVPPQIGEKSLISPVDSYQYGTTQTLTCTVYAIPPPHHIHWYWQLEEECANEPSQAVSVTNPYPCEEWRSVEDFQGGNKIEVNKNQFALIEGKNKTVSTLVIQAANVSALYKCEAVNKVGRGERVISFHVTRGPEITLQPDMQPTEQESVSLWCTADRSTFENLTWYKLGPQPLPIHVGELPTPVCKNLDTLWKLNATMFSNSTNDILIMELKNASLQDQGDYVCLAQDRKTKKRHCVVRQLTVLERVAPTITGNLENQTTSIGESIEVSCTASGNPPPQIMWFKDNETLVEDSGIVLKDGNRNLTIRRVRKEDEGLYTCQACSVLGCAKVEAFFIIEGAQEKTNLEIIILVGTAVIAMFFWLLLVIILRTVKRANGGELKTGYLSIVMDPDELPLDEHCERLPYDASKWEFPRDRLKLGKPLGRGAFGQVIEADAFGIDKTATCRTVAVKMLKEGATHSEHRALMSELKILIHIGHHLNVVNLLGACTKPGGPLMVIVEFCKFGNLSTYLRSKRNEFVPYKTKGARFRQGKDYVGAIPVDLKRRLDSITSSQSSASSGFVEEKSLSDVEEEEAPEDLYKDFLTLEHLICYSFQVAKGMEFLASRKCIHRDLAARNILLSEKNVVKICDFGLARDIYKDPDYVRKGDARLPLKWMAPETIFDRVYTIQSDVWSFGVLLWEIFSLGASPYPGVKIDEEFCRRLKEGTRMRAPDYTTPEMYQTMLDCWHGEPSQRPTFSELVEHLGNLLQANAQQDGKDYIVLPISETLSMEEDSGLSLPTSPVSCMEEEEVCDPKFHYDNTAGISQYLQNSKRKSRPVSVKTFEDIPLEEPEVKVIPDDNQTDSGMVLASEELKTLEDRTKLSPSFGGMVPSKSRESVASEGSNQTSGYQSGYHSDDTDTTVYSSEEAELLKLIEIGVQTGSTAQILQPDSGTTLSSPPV
Sequence of Serine/threonine-protein kinase 10 (Homo sapiens) (O94804 whole entry, looked up): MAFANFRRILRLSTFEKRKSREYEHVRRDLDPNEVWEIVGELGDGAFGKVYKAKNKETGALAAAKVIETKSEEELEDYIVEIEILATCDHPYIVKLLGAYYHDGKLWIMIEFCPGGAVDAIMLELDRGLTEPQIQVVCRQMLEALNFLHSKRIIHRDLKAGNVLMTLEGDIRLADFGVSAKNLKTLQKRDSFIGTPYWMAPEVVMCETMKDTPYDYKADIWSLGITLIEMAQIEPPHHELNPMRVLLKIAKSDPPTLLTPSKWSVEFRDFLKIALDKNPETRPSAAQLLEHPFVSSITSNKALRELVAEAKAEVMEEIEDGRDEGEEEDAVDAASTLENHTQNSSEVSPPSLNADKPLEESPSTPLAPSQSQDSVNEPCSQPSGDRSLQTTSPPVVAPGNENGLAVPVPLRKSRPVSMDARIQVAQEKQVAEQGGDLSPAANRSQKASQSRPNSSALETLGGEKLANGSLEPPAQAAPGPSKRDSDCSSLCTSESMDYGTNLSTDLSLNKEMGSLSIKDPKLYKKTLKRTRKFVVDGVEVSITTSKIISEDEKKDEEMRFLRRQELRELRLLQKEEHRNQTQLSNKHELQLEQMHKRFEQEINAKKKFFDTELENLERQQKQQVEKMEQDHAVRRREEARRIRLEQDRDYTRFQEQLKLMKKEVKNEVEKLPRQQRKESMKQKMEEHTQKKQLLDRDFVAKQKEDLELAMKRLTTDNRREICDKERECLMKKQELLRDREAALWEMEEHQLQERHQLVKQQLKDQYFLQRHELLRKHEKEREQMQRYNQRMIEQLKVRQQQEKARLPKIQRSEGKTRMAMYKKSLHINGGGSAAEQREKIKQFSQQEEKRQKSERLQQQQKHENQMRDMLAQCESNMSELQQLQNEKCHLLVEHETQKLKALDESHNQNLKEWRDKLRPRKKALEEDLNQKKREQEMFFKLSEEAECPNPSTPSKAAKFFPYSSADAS
Sequence of Myosin light chain kinase 2, skeletal/cardiac muscle (Homo sapiens) (Q9H1R3 whole entry, canonical isoform): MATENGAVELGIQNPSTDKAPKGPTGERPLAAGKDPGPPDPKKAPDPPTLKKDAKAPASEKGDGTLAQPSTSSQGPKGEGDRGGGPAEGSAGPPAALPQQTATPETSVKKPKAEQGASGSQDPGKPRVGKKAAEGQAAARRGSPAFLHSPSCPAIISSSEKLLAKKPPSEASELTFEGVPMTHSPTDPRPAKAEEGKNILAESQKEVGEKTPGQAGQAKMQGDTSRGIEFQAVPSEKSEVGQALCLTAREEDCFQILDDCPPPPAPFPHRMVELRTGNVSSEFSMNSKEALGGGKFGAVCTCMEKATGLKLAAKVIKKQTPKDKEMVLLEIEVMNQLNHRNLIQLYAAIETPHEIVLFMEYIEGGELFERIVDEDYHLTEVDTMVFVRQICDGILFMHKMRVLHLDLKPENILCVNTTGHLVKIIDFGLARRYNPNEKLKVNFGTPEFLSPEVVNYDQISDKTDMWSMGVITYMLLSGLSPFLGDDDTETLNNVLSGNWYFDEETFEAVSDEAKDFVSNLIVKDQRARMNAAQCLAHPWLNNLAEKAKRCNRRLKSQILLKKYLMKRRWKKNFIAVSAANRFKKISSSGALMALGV
Sequence of PAS domain-containing serine/threonine-protein kinase (Homo sapiens) (Q96RG2 whole entry, the tested form may be a part): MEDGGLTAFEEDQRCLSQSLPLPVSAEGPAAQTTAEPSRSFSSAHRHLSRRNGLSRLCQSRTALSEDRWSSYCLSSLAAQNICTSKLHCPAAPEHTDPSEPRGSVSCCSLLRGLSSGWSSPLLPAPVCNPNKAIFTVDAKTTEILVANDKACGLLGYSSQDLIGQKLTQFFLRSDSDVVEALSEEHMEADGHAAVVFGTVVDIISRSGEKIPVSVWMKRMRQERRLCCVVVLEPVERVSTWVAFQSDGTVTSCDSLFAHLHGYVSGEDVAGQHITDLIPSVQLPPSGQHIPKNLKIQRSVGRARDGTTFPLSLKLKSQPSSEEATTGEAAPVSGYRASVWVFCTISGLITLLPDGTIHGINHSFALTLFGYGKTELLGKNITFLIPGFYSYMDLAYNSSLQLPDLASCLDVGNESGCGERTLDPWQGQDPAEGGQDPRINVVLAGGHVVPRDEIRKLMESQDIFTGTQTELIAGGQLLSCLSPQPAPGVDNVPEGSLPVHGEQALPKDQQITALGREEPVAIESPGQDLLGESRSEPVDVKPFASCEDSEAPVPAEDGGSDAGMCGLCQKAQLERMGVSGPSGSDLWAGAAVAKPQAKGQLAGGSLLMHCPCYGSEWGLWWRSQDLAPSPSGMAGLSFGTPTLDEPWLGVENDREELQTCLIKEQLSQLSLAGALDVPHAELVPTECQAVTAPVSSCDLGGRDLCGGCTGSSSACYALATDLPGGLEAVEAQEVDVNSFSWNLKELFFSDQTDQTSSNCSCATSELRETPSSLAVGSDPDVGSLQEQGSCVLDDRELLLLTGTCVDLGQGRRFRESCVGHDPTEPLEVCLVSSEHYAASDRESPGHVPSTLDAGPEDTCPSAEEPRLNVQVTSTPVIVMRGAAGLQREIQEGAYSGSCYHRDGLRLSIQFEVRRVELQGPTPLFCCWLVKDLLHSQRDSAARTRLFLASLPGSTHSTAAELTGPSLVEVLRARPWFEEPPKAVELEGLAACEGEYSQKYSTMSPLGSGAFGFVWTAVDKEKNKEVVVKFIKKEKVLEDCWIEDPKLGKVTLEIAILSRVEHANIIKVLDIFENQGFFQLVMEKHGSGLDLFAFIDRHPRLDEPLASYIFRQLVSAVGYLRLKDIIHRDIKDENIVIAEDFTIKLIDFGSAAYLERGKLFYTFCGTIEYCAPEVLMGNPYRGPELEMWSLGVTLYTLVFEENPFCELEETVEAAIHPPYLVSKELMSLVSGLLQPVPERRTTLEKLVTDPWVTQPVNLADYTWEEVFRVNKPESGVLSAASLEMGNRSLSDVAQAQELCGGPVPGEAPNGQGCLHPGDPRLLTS
Sequence of Activin receptor type-1-like (Homo sapiens) (P37023 whole entry): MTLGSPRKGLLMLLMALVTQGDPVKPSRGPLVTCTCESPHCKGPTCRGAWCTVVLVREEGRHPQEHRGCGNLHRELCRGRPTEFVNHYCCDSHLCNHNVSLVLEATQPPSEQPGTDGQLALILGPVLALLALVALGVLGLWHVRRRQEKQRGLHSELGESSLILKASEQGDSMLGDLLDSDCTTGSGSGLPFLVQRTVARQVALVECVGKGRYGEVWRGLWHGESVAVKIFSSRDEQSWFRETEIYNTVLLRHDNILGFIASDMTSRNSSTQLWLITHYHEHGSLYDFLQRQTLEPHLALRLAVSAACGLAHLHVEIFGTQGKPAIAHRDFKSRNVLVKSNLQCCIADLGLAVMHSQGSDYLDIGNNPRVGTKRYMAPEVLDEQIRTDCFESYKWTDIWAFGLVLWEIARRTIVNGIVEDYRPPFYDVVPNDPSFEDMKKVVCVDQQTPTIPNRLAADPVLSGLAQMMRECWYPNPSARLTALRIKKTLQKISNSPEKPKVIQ

inhibition [1]: 0%
inhibition [2]: 2%
inhibition [3]: 10%
inhibition [4]: 0%
inhibition [5]: 0%
inhibition [6]: 0%
fold change (FC) [7]: 0.14
fold change (FC) [8]: 0
Compound: CNC(=O)c1ccccc1Oc1nc(Nc2cc(OC)c(OC)c(OC)c2)ncc1Br

fold change (FC) [9]: 0.05
inhibition [10]: 0%
inhibition [11]: 74%
fold change (FC) [12]: 0.13
fold change (FC) [13]: 0.76
inhibition [14]: 84%
fold change (FC) [15]: 0
inhibition [16]: 11%
Compound: CC(C)[C@H](NC(=O)c1cc(-c2cnn3cc(-c4ccc(OCCN5CCCCC5)cc4)cnc23)cs1)C(F)(F)F

inhibition [17]: 0%
fold change (FC) [18]: 0
fold change (FC) [19]: 0.26
inhibition [20]: 5%
fold change (FC) [21]: 0.41
fold change (FC) [22]: 0.07
Compound: O=C(N[C@@H](C1CC1)C(F)(F)F)c1cc(-c2cnn3cc(-c4ccc(F)cc4)cnc23)cs1
